# According to paper PMC4124904 (British journal of haematology, 2010):
# Experiments:
# [1] = Pharmacokinetic analysis of idarubicin in plasma; assay type: in vivo, human; conditions: for Cmax: iv, Maximum idarubicin plasma concentration (cmax), schedule A
# [2] = test system: patients with relapsed or refractory leukaemia; experiment: Phase I safety and tolerability: adverse events, DLT, MTD; assay type: in vivo, human; conditions: Schedule B: for 3 days, with idarubicin 12 mg/m^2/d IV for 3 days
# [3] = Pharmacokinetic analysis of vorinostat and two metabolites; assay type: in vivo, human; conditions: for Tmax / Cmax: human, serum
# How it was run: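 Relapsed/refractory leukaemia patients self-dosed oral HDAC inhibitor TID for 14 days (arm A) or 3 days (arm B), 3+3 escalation from 100 mg, with anthracycline 12 mg/m2 IV over 30 min on days 1–3. Blood clotted 20–30 min at 4°C, spun 2,000 × g 15 min at 4°C, serum stored at -70°C. […] Dosing times unrecorded, so only Cmax and Tmax were derived.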
# [4] = test system: histone-H3 acetylation in PBMCs; experiment: Histone-H3 acetylation in PBMCs; assay type: in vivo, human
# TOP2A mRNA = experiment: Real-time PCR of TOP2A mRNA expression in PBMCs; assay type: in vivo, human
# [5] = test system: patients with refractory cutaneous T cell lymphoma (CTCL); conditions: et al 2007, cited from earlier work
compound,measurement,setting,value
CC(=O)[C@]1(O)Cc2c(O)c3c(c(O)c2[C@@H](O[C@H]2C[C@H](N)[C@H](O)[C@H](C)O2)C1)C(=O)c1ccccc1C3=O [idarubicin],half-life,"[1]; human, plasma, intravenous",~11 h
same,Cmax,"[1]; human, plasma, mean, idarubicin 30-min intravenous infusion",66.1 ng/mL
same,Cmax,"[1]; human, plasma, range, idarubicin 30-min intravenous infusion",19.5 to 139 ng/mL
same,"Idarubicin peak plasma concentration, mean","[1]; schedule B, idarubicin 30-min intravenous infusion",55.4 ng/mL
O=C(CCCCCCC(=O)Nc1ccccc1)NO [vorinostat],Maximum tolerated dose (MTD) of vorinostat,[2],400 mg TID
same,Plasma concentrations achieved,"[3]; TID dosing for 3 days, dose levels of 400 mg and 500 mg",> 2000 nM
same,Tmax,[3]; oral,1 to 3 h
same,Cmax,"[3]; oral, Median Cmax for vorinostat, non-responders",800 nM
same,Tmax,"[3]; po, 100 mg",2.5 h
same,Cmax,"[3]; po, 100 mg, Vorinostat Mean Cmax, vorinostat 100 mg TID for 3 days oral, with idarubicin, N=3",688 nM
same,Cmax,"[3]; po, 100 mg, Vorinostat Median Cmax (Range), vorinostat 100 mg TID for 3 days oral, with idarubicin, N=3",331 nM
same,Cmax,"[3]; po, 200 mg, Vorinostat Mean Cmax, vorinostat 200 mg TID for 3 days oral, with idarubicin, N=3",522 nM
same,Cmax,"[3]; po, 200 mg, Vorinostat Median Cmax (Range), vorinostat 200 mg TID for 3 days oral, with idarubicin, N=3",443 nM
same,Tmax,"[3]; po, 300 mg",2.5 h
same,Tmax,"[3]; po, 400 mg",2.25 h
same,Vorinostat Median Tmax,"[3]; vorinostat 100 mg TID for 3 days oral, with idarubicin, N=3",2 h
same,Vorinostat Median Tmax,"[3]; vorinostat 200 mg TID for 3 days oral, with idarubicin, N=3",1 h
same,Vorinostat Median Tmax,"[3]; vorinostat 500 mg TID for 3 days oral, with idarubicin, N=5",3 h
same,Patients with detectable histone acetylation at day 21,[4]; 3-day schedule of vorinostat,50%
same,Patient samples with increased histone-H3 acetylation,"[4]; 15 of 33 available patient samples, both schedules",46%
same,Patients with increased histone-H3 acetylation,[4]; schedule A,5/11
same,Patients with increased histone-H3 acetylation,[4]; schedule B,10/22
same,Change of TOP2A mRNA levels relative to pretreatment,"TOP2A mRNA; schedule A, day 1 to day 21, p=0.016, Wilcoxon signed rank test",downregulation
same,Change of TOP2A mRNA levels relative to pretreatment,"TOP2A mRNA; schedule B, by day 3 of therapy, p=0.168, Wilcoxon, returned to baseline later",trend towards downregulation
same,Response rate,"[5]; Phase II, 3 different schedules, refractory CTCL, ref Duvic",24%
same,Objective response rate,"[5]; second Phase II trial, progressive or refractory CTCL, ref Olsen",30%
